Source: PubChem (several laboratories)
Shown are actives, neighbours in structure and some others; about 2.8% of the full set was active somewhere.
EP2 mod – EP2 receptor modulators, cAMP readout, primary screen, cell-based, HTRF cAMP, PGE2 stimulation | induction, % at 25 µM | EP2-expressing cells, cAMP HTRF FRET, PGE2 co-stimulation | 260,000 compounds, 0.83% hits | AID 940, 2007;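 active = compounds whose cAMP rise, as percent of the full-agonist control response, exceeds 60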;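 also: rat C6 glioma line stably carrying human EP2 under a CMV promoter; the protocol text gives 20 µM as final concentration; 100% = response of wells given 1 µM PGE2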
PGE2 EP2 inh – human EP2 receptor antagonists, primary screen, TR-FRET cAMP, C6 glioma cells; inhibition, % at 25 µM; 260,000 compounds, 0.52% hits; Prostaglandin E2 receptor EP2 subtype (Homo sapiens), P43116; C6 glioma cells expressing human EP2; cells stimulated with saturating PGE2;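 active = percent inhibition above 40 after rounding to a whole number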;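 also: rat C6 glioma host cells with rolipram phosphodiesterase inhibitor present; the protocol text gives 20 µM as final concentration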
NPY Y2 blocker – NPY-Y2 receptor antagonists, primary screen, cell-based; inhibition, % at 2.7 µM; AID 793, 2007; 140,000 compounds, 0.99% hits; NPY-Y2 expressing cells, antagonist mode; in the data active = inhibition above about 17%;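 also: 0% = vehicle with agonist challenge and 100% = reference antagonist with challenge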
Target sequence (P49146 whole entry, looked up): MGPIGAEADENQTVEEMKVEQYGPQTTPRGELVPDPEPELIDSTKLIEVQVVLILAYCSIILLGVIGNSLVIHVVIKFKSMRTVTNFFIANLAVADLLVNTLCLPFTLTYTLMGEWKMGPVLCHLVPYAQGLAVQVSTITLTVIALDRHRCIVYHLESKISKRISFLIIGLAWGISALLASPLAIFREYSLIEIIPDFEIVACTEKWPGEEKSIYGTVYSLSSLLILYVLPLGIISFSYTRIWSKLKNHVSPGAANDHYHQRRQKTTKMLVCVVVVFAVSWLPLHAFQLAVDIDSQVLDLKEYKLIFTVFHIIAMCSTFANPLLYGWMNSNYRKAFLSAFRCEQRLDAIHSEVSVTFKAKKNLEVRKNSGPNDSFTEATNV
NPY Y1 blocker – NPY-Y1 receptor antagonists, primary screen, cell-based; inhibition, % at 3.6 µM; 200,000 compounds, 1% hits; Neuropeptide Y receptor type 1 (Homo sapiens), P25929; HEK293-CNG Y1 cells, membrane potential fluorescence; NPY at EC95, then isoproterenol;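 active = inhibition above the campaign mean inhibition of all tested compounds plus 3 SD, cut at about 20% in these data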;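 also: 0% = DMSO wells given NPY plus isoproterenol and 100% = isoproterenol alone without NPY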
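Material: HEK293 cells co-expressing NPY Y1 receptor and cyclic-nucleotide gated channel. Timing: compound incubation 1 h at room temperature, readout 45 min post-stimulation. Signal: fluorescence, membrane potential probe.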
NPY-Y1 PAM-ag – NPY-Y1 receptor potentiators or agonists, primary screen, cell-based | NPY-Y1 expressing cells, potentiator/agonist activation | 220,000 compounds, 0.37% hits | activation, % at 3.6 µM | Neuropeptide Y receptor type 1 (Homo sapiens), P25929; in the data active = activation above about 33%, passing the limit was not always enough;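 also: cells stimulated with NPY at EC10 then isoproterenol at EC100; 0% = low agonist plus stimulus and 100% = saturating agonist plus stimulus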
NPY2 pot ag – NPY-Y2 potentiators or agonists, primary screen, cell-based; Neuropeptide Y receptor type 2 (Homo sapiens), P49146; activation, % at 3.6 µM; cells expressing NPY-Y2, potentiator/agonist read-out; 220,000 compounds, 0.45% hits; in the data active = activation above about 27%;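 also: cells stimulated with NPY near EC25 plus isoproterenol at EC100; 0% = vehicle plus submaximal agonist and 100% = vehicle plus saturating agonist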
An asterisk follows results filed as active; · = not tested or not shown.

SMILES	EP2 mod	PGE2 EP2 inh	NPY Y2 blocker	NPY Y1 blocker	NPY-Y1 PAM-ag	NPY2 pot ag
Cc1cc(/C=N/NC(=O)Cn2c3ccccc3c(=O)c3ccccc32)c(C)n1-c1ccccc1	-13	·	3	-13	50*	50*
O=C(O)CCCC(=O)Nc1ccccc1N1CCCCC1	9	11	·	·	·	·
O=C(Nc1ccccc1)N1CCc2c([nH]c3ccccc23)C1C(F)(F)F (stereo not drawn)	-42	16	·	·	14	12
c1csc(-c2cnc3ccccc3n2)c1	3	7	2	-4	14	6
Cc1ncc(-c2ccncc2)c(C2CCN(C(=O)c3cccc4ncccc34)CC2)n1	-26	·	·	·	·	·
CCOC(=O)c1c(C)oc2ccc(O)c(CN(C)C)c12	7	10	6	-8	61*	53*
O=S(=O)(c1ccc(Cl)cc1)c1cnc(-c2cccnc2)nc1-c1ccccc1	22	6	2	-1	-4	-5
N#C/C(=C\c1cccs1)C(=O)c1ccccc1Cl	-58	113*	·	·	-5	16
CCOC(=O)c1cc(-c2ccc(OC)cc2)nc2c1c(C)nn2CCC#N	22	2	20*	26*	-22	-17
Fc1cccc(F)c1C(Nc1nncs1)Nc1nncs1	32	46*	·	·	·	·
COc1ccc(-n2sc3c(c2=S)-c2cc(OC)ccc2NC3(C)C)cc1	16	12	-3	-1	21	30
Nc1nc2c(s1)CCc1c-2cnn1-c1ccccc1	-23	40*	1	-2	6	-11
CC12OC(=O)CC3C(C)(C)[C@H](O)C=C[C@]3(C)C1CC[C@]1(C)C2=CC(=O)O[C@H]1c1ccoc1 (stereo partly drawn)	-4	16	·	·	·	·
COc1cc(NC(=O)CSc2nnc3c(n2)[nH]c2ccc(F)cc23)cc(OC)c1	-5	12	·	·	·	·
CC(C)(C)c1ccc(-n2nc(C#N)c(Cl)cc2=O)cc1	-56	6	·	1	67*	61*
CCOC(=O)N1CCN(CC(O)COc2ccc(OC)cc2C(C)(C)C)CC1 (stereo not drawn)	13	14	3	9	-19	3
Cc1cnc(NC(=O)C(C)N2CCC(N3CCCCC3)CC2)s1 (stereo not drawn)	21	8	·	·	·	·
CCn1c(CSc2nc(C)cc(C)n2)nnc1SCC(=O)Nc1cccc(C)c1C	-16	8	·	·	·	·
COC(=O)C1CC(c2c(OC)cc(OC)cc2OC)=NO1 (stereo not drawn)	-2	10	1	1	5	9
CCN(CC)c1ccc(CNc2nc3ccccc3n2CCN2CCCCC2)cc1	-7	7	·	14	45*	44*
CCC(c1nnnn1C1CCCC1)N(Cc1ccccc1)Cc1cc2cc(OC)ccc2[nH]c1=O (stereo not drawn)	74*	15	·	·	·	·
Cc1ccc2cc(CN(Cc3cccnc3)C(=S)NCCc3ccccc3)c(=O)[nH]c2c1	-52	13	·	·	·	·
c1ccc(-c2nc3ccccc3c3nc4ccccc4n23)cc1	64*	7	9	3	-4	3
COc1ccc(CNC(=O)C2CC(c3ccc(F)cc3)=NO2)cc1 (stereo not drawn)	-13	7	5	3	-21	-7
Cc1c(Cc2c(Cl)cccc2Cl)c(=O)ccn1C(C)c1ccccc1 (stereo not drawn)	-16	15	22*	20	-5	2
SMILES	EP2 mod	PGE2 EP2 inh	NPY Y2 blocker	NPY Y1 blocker	NPY-Y1 PAM-ag	NPY2 pot ag
COC(=O)c1ccc(N2CCN(S(=O)(=O)c3ccc4ccccc4c3)CC2)c([N+](=O)[O-])c1	3	8	-2	-2	17	3
Cc1ccc(C2=NN(CC(=O)NCCN(C)C)C(=O)c3cc4ccccc4n3C2)cc1	-54	11	·	·	·	·
C/C(N[O-])=C(\C)[N+]([O-])=[Fe].CC(=N\[O-])/C(C)=N/[O-].[NH2-].c1c[nH+]c[n-]1	-9	44*	·	·	·	·
COCCCNC(=O)/C(C#N)=C1\N=C(NC(=O)c2cccs2)c2ccccc21	-10	9	·	·	34	-21
COc1ccc(-c2noc(COc3ccccc3OC)n2)cc1OC	-18	6	4	-1	0	1
CCCCN(CCCC)C(=O)C1(P(=O)(c2ccccc2)c2ccccc2)CCC1	85*	6	·	·	27	17
CCOC(=O)N1CCN(CC(O)COc2cc(C)ccc2C(C)C)CC1 (stereo not drawn)	32	6	0	-13	92*	81*
